V-ATPase pH: yeast V-ATPase proton transport regulation by pHLuorin | response, % at 10 µM | 350,000 compounds, 0.37% hits | AID 504577 | S. cerevisiae, pHLuorin cytosolic pH fluorescence; in the data active means response mostly above about 7.3%, no sharp cut-off; inactive means mostly below about 5.4%; further: actives read high
Yeast superoxide: lowers age-related superoxide in aged yeast cells; superoxide response (% of plate mean), % at 10 µM; AID 2690; 330,000 compounds, 0.18% hits; S. cerevisiae aged cells, superoxide DHE fluorescence; active compounds read low;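 active means superoxide response under a set limit, about three screen SD below normal, cut at about 65% in these data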;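 further: yeast aged for seven days with compound at 30 °C before DHE staining; 100% = average MFI of all compound-treated wells on the plate with controls excluded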
AI-2 QS mod: modulates the Vibrio harveyi AI-2 quorum sensing system | AID 2094 | activity change, % at 7.5 µM | 300,000 compounds, 0.4% hits | Vibrio harveyi JMH597 AI-2 luminescence/OD600 ratio, 9 h; active compounds read low; strain lacks LuxN and CqsS sensors; 0 = neutral-control median; in the data active means activity change below about -75%, passing the limit was not always enough; inconclusive means no clear call, values can overlap the other calls;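 further: luminescence divided by OD600 gain over 9 h not by final OD600 alone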
T cruzi repl: T. cruzi replication inhibition. 300,000 compounds, 1.4% hits. T. cruzi beta-gal in NIH3T3, luminescence, 90 h. inhibition, % (test concentration not listed). AID 1885;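 active means mean inhibition across valid replicates above about 55%, limit read from the data; inconclusive means mean below that limit but half or more replicates reach it; inactive means mean below it, under half of replicates reach it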;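 further: signal also drops with host cell toxicity which is not excluded here; 0% = plate median of DMSO wells and 100% = zero luminescence signal; higher percent means less beta-gal luminescence so fewer parasites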
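Assay system: NIH/3T3 host cells with β-galactosidase reporter T. cruzi; input: 5,000 host fibroblasts per well; compound: single 50 nL compound addition per well in DMSO; timing: ≥90 h infection period, 3 h prior cell attachment; measured by: GalScreen β-gal luminescence, detergent lysis, 60 min; evaluation: percent inhibition of parasite-derived β-gal signal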
CendR NRP1 mod: alters CendR peptide binding to human NRP-1 | FAM-RPARPAR peptide binding to NRP-1, fluorescence polarization | inhibition, % at 25 µM | 360,000 compounds, 0.85% hits | AID 602438;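 active means inhibition or corrected inhibition above about 18%, plus a signal ratio from 0.5 to 1.5, limit read from the data, passing the limit was not always enough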
Target sequence (O14786 whole entry, looked up): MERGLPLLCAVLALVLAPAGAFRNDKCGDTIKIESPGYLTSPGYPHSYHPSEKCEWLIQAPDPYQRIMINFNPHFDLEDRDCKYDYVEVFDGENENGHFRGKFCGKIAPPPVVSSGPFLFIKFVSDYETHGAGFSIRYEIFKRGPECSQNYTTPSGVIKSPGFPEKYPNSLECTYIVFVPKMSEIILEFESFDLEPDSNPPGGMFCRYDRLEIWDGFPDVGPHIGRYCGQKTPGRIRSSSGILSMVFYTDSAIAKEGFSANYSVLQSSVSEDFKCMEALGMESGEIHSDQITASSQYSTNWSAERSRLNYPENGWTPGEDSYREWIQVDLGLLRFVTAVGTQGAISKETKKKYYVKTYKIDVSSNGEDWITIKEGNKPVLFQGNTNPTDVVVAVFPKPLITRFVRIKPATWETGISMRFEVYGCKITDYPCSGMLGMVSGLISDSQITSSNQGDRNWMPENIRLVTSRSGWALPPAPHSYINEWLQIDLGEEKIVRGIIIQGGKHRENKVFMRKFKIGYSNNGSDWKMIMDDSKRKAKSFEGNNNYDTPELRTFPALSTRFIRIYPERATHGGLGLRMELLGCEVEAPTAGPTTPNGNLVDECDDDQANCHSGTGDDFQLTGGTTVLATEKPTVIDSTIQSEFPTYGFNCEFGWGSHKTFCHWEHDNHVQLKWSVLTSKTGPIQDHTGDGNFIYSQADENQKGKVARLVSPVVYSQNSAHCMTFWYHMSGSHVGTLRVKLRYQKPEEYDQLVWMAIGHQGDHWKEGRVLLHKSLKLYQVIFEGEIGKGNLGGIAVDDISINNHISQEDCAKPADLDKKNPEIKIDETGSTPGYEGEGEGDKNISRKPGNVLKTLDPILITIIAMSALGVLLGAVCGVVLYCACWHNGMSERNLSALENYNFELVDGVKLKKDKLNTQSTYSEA
HIF activator: HIF pathway transcriptional activation; U2OS HRE-luciferase reporter, luminescence; normalized: DMSO 0%, desferrioxamine 100%; activation, % at 7.5 µM (by protocol); 300,000 compounds, 0.32% hits;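 active means mean activation of at least 10% of the iron chelator positive control signal, with at least half of replicates also reaching 10%; inconclusive means mean and replicate majority disagree about reaching 10%; inactive means mean and most replicates under 10%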
JMH597 growth rt: retest Vibrio harveyi JMH597 growth inhibition. shares compounds with AI-2 QS mod. OD600 absorbance, 9 h; lacks LuxN and CqsS sensors. growth inhibition, % at 7.5 µM. 750 compounds, 1% hits. AID 2726;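 active means every replicate shows growth inhibition above 50%; inconclusive means at least half, but not all, replicates pass that cutoff; inactive means fewer than half of replicates pass it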
BB721 lum counter: retest counter-screen: BB721 constitutive quorum sensing luminescence decrease | 750 compounds, 95% hits | AID 2727 | inhibition, % at 7.5 µM | shares compounds with AI-2 QS mod | Vibrio harveyi BB721 luminescence, 9 h;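 active means inhibition above about 80% in every replicate, not just on average, limit read from the data; inconclusive means at least half of replicates past the limit, but not all; inactive means fewer than half of replicates past the limit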
BB721 growth: retest: blocks Vibrio harveyi BB721 growth | growth inhibition, % at 7.5 µM | OD600 absorbance, 9 h | 750 compounds, 3% hits | shares compounds with AI-2 QS mod;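 active means every replicate shows growth inhibition above 50%; inconclusive means at least half but not all replicates above 50% inhibition; inactive means under half of replicates above 50% inhibition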
AI-2 QS JMH597: Vibrio harveyi AI-2 signaling luminescence modulation – JMH597 strain, confirmation; shares compounds with AI-2 QS mod; Vibrio harveyi JMH597 AI-2 quorum sensing luminescence, 9 h; luxN and CqsS knockout, AI-2 only; inhibition, % at 7.5 µM; 750 compounds, 97% hits;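 active means every replicate shows more than 75% inhibition of signal versus neutral control wells; inconclusive means half to three quarters of replicates exceed 75% inhibition; inactive means fewer than half of replicates exceed 75% inhibition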
Starred values were filed as active, the others as inactive; ? = inconclusive; . = not tested or not shown. Only some compounds are listed: those with a hit (about 3% of all), similar ones and a draw of the others.

SMILES	V-ATPase pH	Yeast superoxide	AI-2 QS mod	T cruzi repl	CendR NRP1 mod	HIF activator	JMH597 growth rt	BB721 lum counter	BB721 growth	AI-2 QS JMH597
O=C(Nc1ccc(S(=O)(=O)N2CCCC2)cc1)C1COc2ccccc2O1 (centres undefined)	2	90	?	-6	-1	0	23	93*	-23	99*
CCOC(=O)CC1CCCCN1C(=O)c1cc(COc2cccc3cnccc23)on1 (centres undefined)	0	85	-86*	-25	5	-1	22	88*	23	93*
CC1(c2ccc(OC(F)F)cc2)NC(=O)N(CC(=O)Nc2cccc(F)c2)C1=O (centres undefined)	-6	96	-93*	0	7	1	19	95*	24	97*
O=C(Cn1cc(C(F)(F)F)ccc1=O)NC(c1ccccc1)c1ccccc1	0	84	4	-12	0	1	.	.	.	.
O=C(/C=C/c1ccccc1[N+](=O)[O-])NCc1ccc(Cl)cc1	-4	99	?	10	-3	0	-4	91*	10	93*
Cc1cccc(-n2nnc(C(=O)N3CCc4ccccc4C3)c2N)c1	3	104	-82*	11	-2	2	39	92*	?	95*
O=C(CN1C(=O)/C(=C/c2ccc(F)cc2)SC1=S)N1CCN(CCc2ccccn2)CC1	2	92	30	22	-17	1	.	.	.	.
Cc1ccc(-n2cc(CN3CCN(Cc4nccn4C)CC3)c(-c3cccc(C)c3)n2)cc1	1	106	8	41	-14	0	.	.	.	.
Cc1ccc(C2(C)NC(=O)N(CC(=O)NC(=O)NCCC(C)C)C2=O)cc1 (centres undefined)	4	107	-85*	-18	-6	2	-14	90*	-38	95*
COc1cc(OC)cc(-c2nnc(SCc3cccc(C(=O)O)c3)o2)c1	2	109	.	-24	-23	0	.	.	.	.
C=CCNS(=O)(=O)c1cccc2cc(C(=O)O)c(O)cc12	2	86	21	-5	7	1	.	.	.	.
c1cncc(-c2nnc(SCc3cccc4ccccc34)o2)c1	0	103	-96*	-2	-7	0	5	99*	0	99*
N#Cc1nc(-c2cccs2)oc1NCc1ccc(Cl)cc1	-1	118	-87*	30	-10	1	93*	92*	102*	96*
Cc1noc(C)c1CSCC(=O)N(C)CC(=O)Nc1ccc(Cl)c(C(F)(F)F)c1	-1	104	-87*	2	-2	-1	13	95*	-4	96*
O=C(C#Cc1cccc([N+](=O)[O-])c1)c1ccccc1	7	114	-55	51	5	2	.	.	.	.
CCn1cc(S(=O)(=O)Nc2ccc(Cl)cc2F)cn1	1	116	15	1	11	0	.	.	.	.
O=C(CCN1CCN(c2ccccc2)CC1)NNC(=O)Cc1ccc(Br)cc1	2	.	.	.	-4	.	.	.	.	.
CC1(c2ccc3c(c2)OCO3)NC(=O)N(CC(=O)Nc2ccc(N3CCOCC3)cc2)C1=O (centres undefined)	2	89	-88*	6	2	-1	0	88*	-6	94*
CC1CCN(S(=O)(=O)c2ccc3c(c2)oc(=O)n3CC(=O)NCc2ccc3c(c2)OCO3)CC1	3	90	-2	24	-1	0	.	.	.	.
